Assay results from ChEMBL document CHEMBL1140074, “Aminoacyl-anthraquinone conjugates as telomerase inhibitors: synthesis, biophysical and biological evaluation” (J Med Chem, 2008).

Legend:
Homo sapiens [1] = organism: Homo sapiens; test: Binding affinity to human telomeric DNA sequence assessed as stabilization of G-quadruplex at 10 uM by thermal denaturation
Summary of the method: (§1)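 Fluorescence melting in a LightCycler of 0.25 µM telomeric oligonucleotide HTS (5'-FAM, 3'-methyl red) in LiP buffer (10 mM LiOH, 50 mM KCl, pH 7.4 with H3PO4). Samples were denatured at 95 °C for 5 min, then cooled and reheated at 0.5 °C/min in 1 °C steps with 2 min equilibration per step. Excitation 488 nm, emission 520 nm. ΔTm was taken relative to ligand-free DNA.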

Homo sapiens [2] = organism: Homo sapiens; test: Binding affinity to human telomeric DNA sequence assessed as stabilization of G-quadruplex at 1 uM by thermal denaturation; summary of the method: as §1
[3] = biological target: DNA polymerase I, thermostable (Thermus aquaticus, UniProt P19821); test: Inhibition of Taq polymerase
Sequence of DNA polymerase I, thermostable (P19821 whole entry): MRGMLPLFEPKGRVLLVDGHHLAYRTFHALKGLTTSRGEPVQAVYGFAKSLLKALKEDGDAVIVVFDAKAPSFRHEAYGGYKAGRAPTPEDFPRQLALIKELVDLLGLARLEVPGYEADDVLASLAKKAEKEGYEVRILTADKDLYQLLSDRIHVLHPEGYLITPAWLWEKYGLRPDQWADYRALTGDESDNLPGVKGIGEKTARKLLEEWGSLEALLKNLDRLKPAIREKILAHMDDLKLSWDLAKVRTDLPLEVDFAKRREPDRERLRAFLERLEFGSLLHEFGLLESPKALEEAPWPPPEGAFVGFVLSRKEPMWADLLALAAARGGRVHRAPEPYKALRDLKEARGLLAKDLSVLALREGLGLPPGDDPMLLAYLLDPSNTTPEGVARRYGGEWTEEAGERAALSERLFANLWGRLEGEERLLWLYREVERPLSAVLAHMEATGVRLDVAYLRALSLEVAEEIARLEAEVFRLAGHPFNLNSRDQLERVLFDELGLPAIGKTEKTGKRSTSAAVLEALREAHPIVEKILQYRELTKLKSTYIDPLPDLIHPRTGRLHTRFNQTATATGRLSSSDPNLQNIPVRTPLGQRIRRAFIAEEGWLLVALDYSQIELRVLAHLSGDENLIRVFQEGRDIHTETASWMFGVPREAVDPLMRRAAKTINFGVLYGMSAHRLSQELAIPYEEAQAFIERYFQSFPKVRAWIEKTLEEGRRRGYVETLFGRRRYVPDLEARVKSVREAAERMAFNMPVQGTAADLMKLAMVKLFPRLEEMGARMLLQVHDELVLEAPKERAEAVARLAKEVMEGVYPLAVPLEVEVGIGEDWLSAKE
Summary of the method: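 PCR with 2.5 ng pBR322 template and primers Tup/Tdown (0.5 µM) amplifying plasmid bases 906-1064. Compounds tested from 20 nM to 40 µM. Run 25 cycles of 94 °C, 65 °C and 72 °C (30 s each). Products resolved on 2% agarose in TBE and stained with ethidium bromide.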

[4] = biological target: Telomerase reverse transcriptase (Homo sapiens, UniProt O14746); test: Inhibition of telomerase in human JR8 cells by TRAP assay; format: cell-based
Sequence of Telomerase reverse transcriptase (O14746 whole entry): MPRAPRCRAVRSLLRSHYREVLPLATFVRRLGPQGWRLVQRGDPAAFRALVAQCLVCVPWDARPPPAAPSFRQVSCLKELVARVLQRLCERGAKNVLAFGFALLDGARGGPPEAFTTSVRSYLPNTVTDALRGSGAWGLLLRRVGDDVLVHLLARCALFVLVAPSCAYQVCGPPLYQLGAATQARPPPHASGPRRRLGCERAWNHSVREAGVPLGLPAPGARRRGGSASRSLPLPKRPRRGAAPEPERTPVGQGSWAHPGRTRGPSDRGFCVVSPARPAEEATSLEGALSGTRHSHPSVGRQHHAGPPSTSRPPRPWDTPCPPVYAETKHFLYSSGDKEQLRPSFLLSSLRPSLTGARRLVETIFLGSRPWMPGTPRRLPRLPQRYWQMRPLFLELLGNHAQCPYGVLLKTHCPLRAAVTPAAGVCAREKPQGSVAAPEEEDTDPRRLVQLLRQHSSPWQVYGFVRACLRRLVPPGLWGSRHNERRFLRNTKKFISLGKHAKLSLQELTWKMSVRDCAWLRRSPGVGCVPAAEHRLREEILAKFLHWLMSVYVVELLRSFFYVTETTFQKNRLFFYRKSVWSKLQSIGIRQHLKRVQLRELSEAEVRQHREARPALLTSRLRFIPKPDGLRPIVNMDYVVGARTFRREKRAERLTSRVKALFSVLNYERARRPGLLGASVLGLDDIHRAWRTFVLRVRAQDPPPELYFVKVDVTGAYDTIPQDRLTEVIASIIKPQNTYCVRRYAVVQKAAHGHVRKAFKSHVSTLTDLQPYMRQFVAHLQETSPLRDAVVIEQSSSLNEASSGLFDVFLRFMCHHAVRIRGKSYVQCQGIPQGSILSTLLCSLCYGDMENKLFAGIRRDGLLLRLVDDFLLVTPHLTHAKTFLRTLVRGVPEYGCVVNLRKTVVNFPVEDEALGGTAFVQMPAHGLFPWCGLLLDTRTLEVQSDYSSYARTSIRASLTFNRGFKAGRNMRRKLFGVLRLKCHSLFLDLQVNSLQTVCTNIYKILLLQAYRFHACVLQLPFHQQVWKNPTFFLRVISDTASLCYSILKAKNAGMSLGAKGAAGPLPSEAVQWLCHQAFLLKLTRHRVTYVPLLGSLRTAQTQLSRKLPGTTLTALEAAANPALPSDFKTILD
Summary of the method: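 Telomerase source was a CHAPS lysate of exponentially growing JR8 cells (500 ng protein per reaction). Elongation 30 min at 30 °C, then 30 PCR cycles. Products run on 10% PAGE with phosphorimager read-out, in triplicate. Drug levels kept below those inhibiting Taq.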

HeLa = test: Cytotoxicity against human HeLa cells expressing telomerase after 96 hrs by MTT assay; format: functional, cell-based
Summary of the method: (§2)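 Cells grown in DMEM with 10% heat-inactivated FCS, penicillin/streptomycin, 37 °C, 5% CO2. Plated at 10000 cells/well and left overnight, then exposed to eight serial dilutions in triplicate for 96 h. MTT added to 0.8 mg/mL final for 2 h, formazan dissolved in DMSO, absorbance read at 540 nm. IC50 from sigmoidal dose-response fits.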

[5] = Cytotoxicity against human 293T cells expressing telomerase after 96 hrs by MTT assay; format: cell-based; conditions: HEK-293T; summary of the method: as §2

SMILES: NCCC(=O)Nc1ccc2c(c1)C(=O)c1cc(NC(=O)CCN)ccc1C2=O
- ΔTm (Homo sapiens [1]): 23.4 °C
- ΔTm (Homo sapiens [2]): 11.3 °C
- EC50 [3]: 10 µM
- EC50 [4]: 1.2 µM
- IC50 (HeLa): 57 µM
- IC50 [5]: 79 µM

SMILES: NCCNC(=O)c1ccc2c(c1)C(=O)c1cc(C(=O)NCCN)ccc1C2=O
- ΔTm (Homo sapiens [1]): 12.9 °C
- ΔTm (Homo sapiens [2]): 3.3 °C
- EC50 [3]: > 40 µM
- EC50 [4]: 15 µM
- IC50 (HeLa): 100 µM
- IC50 [5]: 100 µM

SMILES: NCCNC(=O)c1ccc2c(c1)C(=O)c1ccc(C(=O)NCCN)cc1C2=O
- ΔTm (Homo sapiens [1]): 9 °C
- ΔTm (Homo sapiens [2]): 2 °C
- EC50 [3]: 20 µM
- EC50 [4]: 5 µM
- IC50 (HeLa): 40 µM
- IC50 [5]: 86 µM

SMILES: NCCC(=O)Nc1ccc2c(c1)C(=O)c1ccc(NC(=O)CCN)cc1C2=O
- ΔTm (Homo sapiens [1]): 18.1 °C
- ΔTm (Homo sapiens [2]): 9.1 °C
- EC50 [3]: > 40 µM
- EC50 [4]: 1.25 µM
- IC50 (HeLa): > 100 µM
- IC50 [5]: > 100 µM

SMILES: NCC(=O)NCC(=O)Nc1ccc2c(c1)C(=O)c1ccc(NC(=O)CNC(=O)CN)cc1C2=O
- ΔTm (Homo sapiens [1]): 8.6 °C
- ΔTm (Homo sapiens [2]): 0.4 °C
- EC50 [3]: > 40 µM
- EC50 [4]: 5 µM
- IC50 (HeLa): 39 µM
- IC50 [5]: > 100 µM

SMILES: NCC(=O)Nc1ccc2c(c1)C(=O)c1ccc(NC(=O)CN)cc1C2=O
- ΔTm (Homo sapiens [1]): 3.6 °C
- ΔTm (Homo sapiens [2]): 0.1 °C
- EC50 [3]: > 40 µM
- EC50 [4]: 25 µM
- IC50 (HeLa): 76 µM
- IC50 [5]: > 100 µM

SMILES: CC[C@H](C)[C@H](N)C(=O)NCC(=O)Nc1ccc2c(c1)C(=O)c1ccc(NC(=O)CNC(=O)[C@@H](N)[C@@H](C)CC)cc1C2=O
- ΔTm (Homo sapiens [1]): 4.3 °C
- ΔTm (Homo sapiens [2]): 0.8 °C
- EC50 [3]: > 40 µM
- EC50 [4]: 25 µM
- IC50 (HeLa): 18 µM
- IC50 [5]: 42 µM

SMILES: NCCCC[C@H](N)C(=O)NCCC(=O)Nc1ccc2c(c1)C(=O)c1ccc(NC(=O)CCNC(=O)[C@@H](N)CCCCN)cc1C2=O
- ΔTm (Homo sapiens [1]): 17.2 °C
- ΔTm (Homo sapiens [2]): 6.6 °C
- EC50 [3]: 10 µM
- EC50 [4]: 0.8 µM
- IC50 (HeLa): 100 µM
- IC50 [5]: > 100 µM

SMILES: C[C@H](N)C(=O)NCC(=O)Nc1ccc2c(c1)C(=O)c1ccc(NC(=O)CNC(=O)[C@H](C)N)cc1C2=O
- ΔTm (Homo sapiens [1]): 9.2 °C
- ΔTm (Homo sapiens [2]): 6.1 °C
- EC50 [3]: > 40 µM
- EC50 [4]: 25 µM
- IC50 (HeLa): 17 µM
- IC50 [5]: 43 µM
